An excerpt weighted towards active compounds, which were near 4.2% of everything screened.
AHR activator – activators of human aryl hydrocarbon receptor; activation, % at 5 µM; P35869; AHR-responsive luciferase reporter cells, luminescence; 2.5% of 320,000 active; in the data active = activation above about 47%;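 also: 0% = vehicle wells and 100% = reference agonist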
Target sequence (P35869 whole entry, looked up): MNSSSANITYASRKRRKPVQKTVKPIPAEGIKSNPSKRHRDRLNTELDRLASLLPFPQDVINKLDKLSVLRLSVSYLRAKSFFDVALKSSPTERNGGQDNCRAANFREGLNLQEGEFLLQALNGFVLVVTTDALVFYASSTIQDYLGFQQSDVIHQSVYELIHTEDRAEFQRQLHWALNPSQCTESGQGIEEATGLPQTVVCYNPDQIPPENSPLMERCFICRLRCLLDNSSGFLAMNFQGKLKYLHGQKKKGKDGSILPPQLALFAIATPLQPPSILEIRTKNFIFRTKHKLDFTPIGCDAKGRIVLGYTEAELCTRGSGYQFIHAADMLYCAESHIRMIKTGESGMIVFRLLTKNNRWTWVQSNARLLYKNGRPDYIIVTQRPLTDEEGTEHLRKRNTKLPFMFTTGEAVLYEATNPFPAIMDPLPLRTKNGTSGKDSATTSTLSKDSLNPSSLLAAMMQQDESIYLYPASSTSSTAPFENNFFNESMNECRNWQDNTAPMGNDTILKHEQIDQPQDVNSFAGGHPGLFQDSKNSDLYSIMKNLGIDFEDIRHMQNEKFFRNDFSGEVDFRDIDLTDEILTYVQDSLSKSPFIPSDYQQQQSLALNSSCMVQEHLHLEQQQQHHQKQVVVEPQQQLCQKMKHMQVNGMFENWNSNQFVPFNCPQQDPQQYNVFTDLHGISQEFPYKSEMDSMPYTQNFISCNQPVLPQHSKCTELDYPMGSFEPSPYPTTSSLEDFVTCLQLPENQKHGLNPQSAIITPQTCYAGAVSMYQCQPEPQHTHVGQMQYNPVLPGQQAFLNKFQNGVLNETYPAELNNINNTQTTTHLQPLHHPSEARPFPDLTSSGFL
CTSL1 counter – blocks F. hepatica cathepsin L1 in PFM18AAP counter-screen; AID 1906; recombinant F. hepatica cathepsin L1, Z-Leu-Arg-MCA fluorescence; 0.49% of 300,000 active; inhibition, % at 5.96 µM;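 active = inhibition above the mean of all tested compounds plus 3 SD, set per screening campaign, cut at about 17% in these data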;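 also: 0% = plate median of test compound wells and 100% = 1 µM Z-Phe-Ala-diazomethylketone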
M18AAP inhibitor – PfM18AAP enzyme inhibition; recombinant PfM18AAP, H-Glu-NHMec fluorogenic cleavage; 1.2% of 290,000 active; inhibition, % at 7.35 µM;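 active = inhibition above the campaign mean inhibition over all tested compounds plus 3 SD, cut at about 28% in these data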;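 also: 0% = plate median of test compound wells and 100% = 2 mM ZnCl2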
SENP1 FRET inh – SENP1 (human) catalytic domain inhibition | recombinant SENP1 catalytic domain, CyPet-SUMO1-YPet FRET cleavage | inhibition, % at 10 µM | 0.21% of 360,000 active;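 active = inhibition at least 30% at 10 µM, raw YFP signal under a set limit, fluorescence ratio 0.5 to 1.5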;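 also: 0% = enzyme with DMSO and 100% = no enzyme wells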
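material = recombinant human SENP1 catalytic domain, His6-tagged | quantity = 20 pM enzyme | reagent = 25 nM SUMO1 FRET substrate | compound dosing = 10 µM single point, 0.5% DMSO | timing = 50 min enzyme reaction, room temperature, light-protected | detection = FRET, CFP and YFP emission | control set = no-enzyme low, enzyme-DMSO high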
HDAC3 inhib – inhibitors of human histone deacetylase 3; AID 2718; O15379; recombinant HDAC3, fluorogenic peptide/trypsin coupled, fluorescence; 0.15% of 320,000 active; inhibition, % at 8.3 µM; in the data active = inhibition above about 26%, passing the limit was not always enough
GAA850 FXN act – activators of GAA850 frataxin (FXN) promoter; HEK293 lucGAA850 FXN promoter luciferase reporter, 24 h; percent of 10 µM SAHA response; activation, % at 6 µM; 0.56% of 360,000 active; AID 540364;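 active = activation above the average of all compounds screened plus 3 SD, cutoff fixed separately per campaign, cut at about 7.5% in these data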;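 also: 0% = DMSO wells and 100% = 10 µM SAHA wells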
SENP1 inh conf – confirmation of human SENP1 SUMO protease inhibitors; recombinant SENP1, CyPet-SUMO1-YPet FRET cleavage; AID 651678; inhibition, % at 10 µM; 34% of 520 active; shares compounds with SENP1 FRET inh; in the data active = inhibition mostly above about 35%, no sharp cut-off; inactive = mostly below about 32%;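 also: 0% = enzyme with DMSO and 100% = no enzyme control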
SENP1 kinetic – confirmation of human SENP1 SUMO protease inhibitors, kinetic. shares compounds with SENP1 FRET inh. recombinant SENP1, CyPet-SUMO1-YPet FRET kinetic cleavage. inhibition, % at 10 µM. 26% of 520 active; in the data active = inhibition mostly above about 32%, no sharp cut-off; inactive = mostly below about 29%;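 also: 0% = DMSO with enzyme and 100% = no enzyme substrate only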
* hit, by the source's call; . = not tested or not shown.

SMILES | AHR activator | CTSL1 counter | M18AAP inhibitor | SENP1 FRET inh | HDAC3 inhib | GAA850 FXN act | SENP1 inh conf | SENP1 kinetic
O=Cc1c(C(=O)O)n(Cc2ccccc2Cl)c2ccccc12 | 10.3 | 3.7 | -2.3 | 0.6 | 1.1 | 0.5 | . | .
CCOc1ccc(-n2c(O)c(N=Nc3c(C)n(C)n(-c4ccccc4)c3=O)c(=O)[nH]c2=O)cc1 | -0.3 | 4.3 | -3.8 | 8.5 | 4.3 | 0.8 | . | .
COCCNC(=O)CN1C(=O)CN=C(c2ccccc2)c2ccccc21 | -1.8 | 0.5 | -3.6 | 4.9 | . | 0.2 | . | .
Cc1cc(C)c(Cn2c(C(=O)O)c(C=O)c3ccccc32)c(C)c1 | 2.5 | 6.2 | 12.2 | 97.1* | 5.9 | 0.7 | 76.7* | 50.9*
COc1ccccc1N1CCN(Cc2ccccc2Cl)CC1 | 1.2 | -2.3 | 5.2 | 35.0* | -6.4 | 3.7 | -4.5 | 1.8
COC(=O)C1=Nc2ccccc2/C1=C\c1c(O)n(C)c(=O)n(C)c1=O | 9.0 | -0.5 | 4.4 | -15.7 | 0.2 | 0.8 | . | .
COc1ccc(OC)c(-n2c(O)c(/C=C3\C(C)=Nc4ccccc43)c(=O)[nH]c2=O)c1 | 13.9 | 0.9 | 8.7 | 81.9* | 7.5 | 1.5 | 10.2 | 11.7
C=CCN1C(=O)/C(=C/c2ccc(N3CCOCC3)o2)C(=O)NC1=S | -1.5 | 4.1 | -2.2 | 40.5* | 10.7 | 0.2 | 31.1 | 23.8
COC(=O)c1ccc(C(C(=O)NC2CCCCC2)N(CCN2CCOCC2)C(=O)Cc2cccs2)cc1 (stereo not given) | 1.1 | -1.3 | 1.0 | 24.2 | -0.5 | 0.0 | . | .

Screening results deposited in PubChem by several laboratories.
